ChEMBL document CHEMBL4689842, “EUbOPEN Chemogenomics Library wave 1” (2021)

Tested on: HEK-293T
Assay: Multiplex assay against HEK293T;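 for Population Tubulin-Different-Phenotype (%): share of the cells with healthy nuclei that show this phenotype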
Type: toxicity, cell-based
Conditions: human
Method in brief: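 Imaging took place on a CQ1 microscope at 37°C and 5% CO2 once compound had been added to live cells stained at seeding with Hoechst33342, BioTracker Green Microtubule Cytoskeleton Dye, MitoTracker Red and Annexin V Alexa Fluor 680. CellPathfinder machine-learning gating classed cells as Hoechst high-intensity objects or normal cells, classed normal cells as having healthy, pyknosed or fragmented nuclei, and classed pyknosed cells as mitotic or apoptotic. Tubulin, mitochondrial-mass and membrane-permeability phenotypes are per cents of the healthy-nucleus cells.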

[1] = 12 h, 1 µM, compound concentration 1 uM, replicate 1
[2] = 12 h, 1 µM, compound concentration 1 uM, replicate 2
[3] = 12 h, 10 µM, compound concentration 10 uM, replicate 1
[4] = 12 h, 10 µM, compound concentration 10 uM, replicate 2
[5] = 24 h, 1 µM, compound concentration 1 uM, replicate 1
[6] = 24 h, 1 µM, compound concentration 1 uM, replicate 2
[7] = 24 h, 10 µM, compound concentration 10 uM, replicate 1

In the case of CCC(=O)O[C@]1(C(=O)SCF)[C@H](C)C[C@H]2[C@@H]3C[C@H](F)C4=CC(=O)C=C[C@]4(C)[C@@]3(F)[C@@H](O)C[C@@]21C [FLUTICASONE PROPIONATE], the “Population Apoptotic (%)” value [1] is reported as 51%, the “Population Fragmented Nuclei (%)” value [1] is reported as 10% and the “Population Healthy Nuclei (%)” value [1] is reported as 33%. The “Population Hoechst High Intensity Objects (%)” value [1] was 11%, the “Population Membrane Permeable-Phenotype (%)” value [1] was 0% and the “Population Mitochondria Different-Phenotype (%)” value [1] was 87%. The “Population Mitotic Cells (%)” value [1] was 48%, the “Population Normal (%)” value [1] was 88% and the “Population Pyknosed Nuclei (%)” value [1] was 56%. For the same molecule, the “Population Tubulin-Different-Phenotype (%)” value [1] was 52%, the “Total Cell Count” value [1] was 253 and the “Population Apoptotic (%)” value [2] was 9%. For the same molecule, the “Population Fragmented Nuclei (%)” value [2] was 4%, the “Population Healthy Nuclei (%)” value [2] was 46% and the “Population Hoechst High Intensity Objects (%)” value [2] was 2%. The “Population Membrane Permeable-Phenotype (%)” value [2] was 7%, the “Population Mitochondria Different-Phenotype (%)” value [2] was 13% and the “Population Mitotic Cells (%)” value [2] was 90%. For the same molecule, the “Population Normal (%)” value [2] was 97%, the “Population Pyknosed Nuclei (%)” value [2] was 48% and the “Population Tubulin-Different-Phenotype (%)” value [2] was 19%. For the same molecule, the “Total Cell Count” value [2] was 273, the “Population Apoptotic (%)” value [3] was 68% and the “Population Fragmented Nuclei (%)” value [3] was 11%. For the same molecule, the “Population Healthy Nuclei (%)” value [3] was 32%, the “Population Hoechst High Intensity Objects (%)” value [3] was 15% and the “Population Membrane Permeable-Phenotype (%)” value [3] was 1%. For the same molecule, the “Population Mitochondria Different-Phenotype (%)” value [3] was 89%, the “Population Mitotic Cells (%)” value [3] was 31% and the “Population Normal (%)” value [3] was 84%. The “Population Pyknosed Nuclei (%)” value [3] was 56%, the “Population Tubulin-Different-Phenotype (%)” value [3] was 78% and the “Total Cell Count” value [3] was 203. The “Population Apoptotic (%)” value [4] was 25%, the “Population Fragmented Nuclei (%)” value [4] was 4% and the “Population Healthy Nuclei (%)” value [4] was 27%. The “Population Hoechst High Intensity Objects (%)” value [4] was 6%, the “Population Membrane Permeable-Phenotype (%)” value [4] was 8% and the “Population Mitochondria Different-Phenotype (%)” value [4] was 54%. The “Population Mitotic Cells (%)” value [4] was 74%, the “Population Normal (%)” value [4] was 93% and the “Population Pyknosed Nuclei (%)” value [4] was 68%. For the same molecule, the “Population Tubulin-Different-Phenotype (%)” value [4] was 60%, the “Total Cell Count” value [4] was 187 and the “Population Apoptotic (%)” value [5] was 59%. For the same molecule, the “Population Fragmented Nuclei (%)” value [5] was 10%, the “Population Healthy Nuclei (%)” value [5] was 41% and the “Population Hoechst High Intensity Objects (%)” value [5] was 17%. For the same molecule, the “Population Membrane Permeable-Phenotype (%)” value [5] was 6%, the “Population Mitochondria Different-Phenotype (%)” value [5] was 68% and the “Population Mitotic Cells (%)” value [5] was 40%. The “Population Normal (%)” value [5] was 82%, the “Population Pyknosed Nuclei (%)” value [5] was 48% and the “Population Tubulin-Different-Phenotype (%)” value [5] was 40%. For the same molecule, the “Total Cell Count” value [5] was 273, the “Population Apoptotic (%)” value [6] was 7% and the “Population Fragmented Nuclei (%)” value [6] was 3%. For the same molecule, the “Population Healthy Nuclei (%)” value [6] was 67%, the “Population Hoechst High Intensity Objects (%)” value [6] was 1% and the “Population Mitochondria Different-Phenotype (%)” value [6] was 12%. The “Population Mitotic Cells (%)” value [6] was 92%, the “Population Normal (%)” value [6] was 98% and the “Population Pyknosed Nuclei (%)” value [6] was 29%. For the same molecule, the “Population Tubulin-Different-Phenotype (%)” value [6] was 22%, the “Total Cell Count” value [6] was 322 and the “Population Apoptotic (%)” value [7] was 61%. For the same molecule, the “Population Fragmented Nuclei (%)” value [7] was 15%.
